Source: PubChem BioAssay
Only some compounds are listed: those with a hit (about 3.4% of all), similar ones and a draw of the others.
HTR2A ag – mouse Htr2a agonists via beta-arrestin recruitment, primary screen, cell-based, luminescence; 5-hydroxytryptamine receptor 2A (Mus musculus), P35363; CHO-K1 mHTR2A beta-arrestin complementation; percent of 30 µM serotonin response; activation, % at 7.6 µM; 360,000 tested, 0.66% active; AID 624169, 2012;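 active = activation above a run cutoff, the mean activation of all tested compounds plus 3 SD, cut at about 14% in these data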;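 also: 0% = plate median of compound wells and 100% = 30 µM serotonin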
ANO1 block – TMEM16A chloride channel inhibitors, primary screen, cell-based, HTS | HEK293 TMEM16A/YFP iodide influx fluorescence, ionomycin | normalized B-score (activity score, 25-100; higher = stronger inhibition) at 10 µM | 310,000 tested, 1.2% active;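 active = ratio plate-corrected score three or more library SD toward inhibition, starting fluorescence score within five deviations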;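 also: score derived from kinetic fluorescence span divided by baseline fluorescence per well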
Target sequence (Q8BHY3 whole entry, looked up): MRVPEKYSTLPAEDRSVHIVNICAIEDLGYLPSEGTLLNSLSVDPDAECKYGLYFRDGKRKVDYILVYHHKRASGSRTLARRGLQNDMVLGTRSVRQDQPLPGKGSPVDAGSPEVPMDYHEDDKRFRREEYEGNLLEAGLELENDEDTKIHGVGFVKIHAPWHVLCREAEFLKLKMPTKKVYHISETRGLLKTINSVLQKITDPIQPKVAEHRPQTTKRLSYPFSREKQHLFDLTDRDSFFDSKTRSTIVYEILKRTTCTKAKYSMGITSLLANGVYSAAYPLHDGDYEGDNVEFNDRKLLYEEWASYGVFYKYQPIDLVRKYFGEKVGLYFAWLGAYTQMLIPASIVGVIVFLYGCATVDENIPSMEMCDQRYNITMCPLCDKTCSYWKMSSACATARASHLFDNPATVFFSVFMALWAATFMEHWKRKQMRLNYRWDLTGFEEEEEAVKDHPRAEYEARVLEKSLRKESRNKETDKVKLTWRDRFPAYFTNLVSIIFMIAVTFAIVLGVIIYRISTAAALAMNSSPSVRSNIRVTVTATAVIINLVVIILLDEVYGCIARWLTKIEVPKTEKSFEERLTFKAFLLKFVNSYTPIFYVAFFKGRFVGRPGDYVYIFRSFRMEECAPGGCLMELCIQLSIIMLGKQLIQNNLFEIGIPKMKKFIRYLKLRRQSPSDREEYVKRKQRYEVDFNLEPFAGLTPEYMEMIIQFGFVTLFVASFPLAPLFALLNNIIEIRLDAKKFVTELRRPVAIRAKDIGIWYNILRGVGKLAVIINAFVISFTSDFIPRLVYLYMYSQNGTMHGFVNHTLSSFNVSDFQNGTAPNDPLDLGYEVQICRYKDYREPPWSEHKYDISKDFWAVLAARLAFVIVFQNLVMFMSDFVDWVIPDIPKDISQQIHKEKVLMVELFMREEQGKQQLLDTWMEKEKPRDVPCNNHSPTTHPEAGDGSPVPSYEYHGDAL
MIN6 prolif – inducers of MIN6 beta-cell proliferation, primary screen, ATP luminescence, uHTS | AID 2380, 2010 | 330,000 tested, 0.29% active | proliferation, % at 10 µM | MIN6 cells proliferation, ATPlite luminescence, 48 h; cells starved in 0.2% serum; 100% = growth in 10% serum;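 active = compounds whose signal lies at least 3.5 SD above the mean of all wells on their plate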;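 also: 0% = DMSO-treated cells in low-serum medium and 100% = 10% serum control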
MC4R antag cAMP – MC4R antagonists of cAMP signaling, primary screen, cell-based, TR-FRET, antagonist arm of biased-ligand search; inhibition, % at 6.5 µM; 360,000 tested, 0.48% active; MC4R-expressing cells, MTII-stimulated cAMP, LANCE TR-FRET; Melanocortin receptor 4 (Homo sapiens), P32245;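 active = inhibition above its plate's cutoff, the mean of tested wells on that plate plus 3 SD, cut at about 29% in these data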;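 also: 0% = Melanotan II alone and 100% = Melanotan II plus saturating MCL0020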
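Assay system: U2OS-MC4R stable cell line; Also added: Melanotan II; Technique: Eu-cAMP/anti-cAMP TR-FRET, emission 671 nm; Times: 30-min compound, 1-h challenge, 1-h detection, room temperature.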
TMEM16A act – TMEM16A chloride channel activators or potentiators, primary screen, cell-based, HTS; Anoctamin-1 (Mus musculus), Q8BHY3; HEK293 TMEM16A/YFP-H148Q/I152L, iodide quench fluorescence; hits give low values; 340,000 tested, 0.3% active; B-score at 10 µM; AID 623877, 2012;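 active = fluorescence-ratio B-score plate-corrected deviation score at least 3 library SD below zero, with starting fluorescence score within 5 deviations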;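 also: channel opened by trigger with iodide after compound preincubation; score built on the fluorescence ratio of max minus min over baseline; more negative score means more quench and so TMEM16A activation or potentiation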
MC4R barr agon – MC4R agonists recruiting beta-arrestin, primary screen, cell-based, luminescence, agonist arm of biased-ligand search; U2OS MC4R beta-arrestin complementation; percent of melanotan II response, DMSO zero; activation, % at 8.9 µM; 360,000 tested, 0.98% active; Melanocortin receptor 4 (Homo sapiens), P32245; AID 540308, 2011;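 active = activation above a per-plate cutoff, the mean activation of sample wells on that plate plus 3 SD, cut at about 8% in these data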
MC4R barr ag – MC4R beta-arrestin agonists, retest, confirmation, cell-based, luminescence, U2OS; shares compounds with MC4R barr agon; U2OS MC4R beta-arrestin recruitment; scaled DMSO 0%, Melanotan II 100%; activation, % at 8.9 µM; 2,400 tested, 31% active;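 active = mean activation across replicates above the hit cutoff set in the earlier primary screen, cut at about 8% in these data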
MOR-DOR barr ag – agonists of MOR-DOR heterodimerization, counter-screen for MC4R biased agonist project, cell-based, luminescence. shares compounds with MC4R barr agon. U2OS PathHunter beta-arrestin, beta-gal luminescence; percent of deltorphin B response, DMSO zero. activation, % at 9.2 µM. 2,400 tested, 5.8% active;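 active = mean activation across replicates exceeds the hit threshold derived in the earlier primary screen, cut at about 18% in these data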;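 also: 100% = deltorphin B at 0.9 µM final and 0% = DMSO alone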
* hit, by the source's call; i = inactive; / = not tested or not shown.

SMILES | HTR2A ag | ANO1 block | MIN6 prolif | MC4R antag cAMP | TMEM16A act | MC4R barr agon | MC4R barr ag | MOR-DOR barr ag
CCOC(=O)c1[nH]c(COC(=O)CCOc2ccccc2OC)c(C(=O)OCC)c1C | 1.3 | i | -3.3 | 4.7 | i | 16.4* | 2.0 | 6.5
CC(=O)Nc1cccc(-c2cc(NC(C)=O)c3ncc(-c4ccc(F)cc4)n3c2)c1 | -0.3 | / | / | 5.3 | / | 17.3* | 10.5* | 0.9
Cc1ccc(C(CNC(=O)c2ccco2)N2CCN(C)CC2)cc1 (centres undefined) | -5.4 | i | 5.9 | -0.5 | i | -2.4 | / | /
COc1ccc(C(=O)OCC(=O)c2c[nH]c3ccccc23)c(OC)c1 | 2.8 | / | -3.5 | -6.9 | i | -1.3 | / | /
O=C(CSCc1ccccc1Cl)NN=C1CCCCCC1 | -1.1 | i | -1.8 | -3.0 | i | -0.5 | / | /
O=C(CC(Nc1ccccc1)c1ccccc1)C1CC1 (centres undefined) | -3.4 | i | 0.6 | 0.7 | i | 0.1 | / | /
Cc1ccc(C)c(S(=O)(=O)N2CCN(C(=O)CCC(=O)NCc3ccc(Cl)cc3Cl)CC2)c1 | -5.0 | / | / | -1.7 | i | -0.1 | / | /
Cc1cccc(S(=O)(=O)Nc2ccc(-c3nc4ccc(C)cc4s3)cc2)c1 | -1.6 | i | -2.5 | -0.2 | i | 16.0* | -0.4 | 2.5
CC1(C)CC(=O)C2=C(C1)OC(N)=C(C#N)C2c1ccccc1 (centres undefined) | -2.3 | i | 0.9 | -3.5 | i | -1.2 | / | /
CC1(C)C[C@H](O)[C@]2(CO)[C@H](O)C[C@]3(C)C(=CCC4[C@@]5(C)CC[C@H](O)C(C)(C)C5CC[C@]43C)[C@@H]2C1 (some centres undefined) | 3.9 | / | -6.0 | 17.9 | i | 18.9* | 24.9* | 21.1*
Cc1cccc(NC(=O)c2nc[nH]c2C(=O)N(C)Cc2ccccc2)c1 | -10.9 | / | 1.5 | -3.0 | i | -0.4 | / | /
Cc1ccc(C(=O)NCC(=O)OC2CCCCC2=O)cc1C (centres undefined) | -2.4 | / | -3.0 | 8.2 | i | -1.6 | / | /
COc1cc2c(cc1N)-c1ccc(N)cc1C2 | -0.1 | / | / | -12.4 | i | -0.9 | / | /
COc1ccc(-c2csc3ncnc(Nc4ccc(O)cc4)c23)cc1 | 1.0 | i | 2.2 | 22.1 | i | 14.4* | 5.0 | 9.6
Cc1ccccc1-c1nc(-c2ccc(NC(=O)c3ccc(Br)o3)cc2)no1 | 4.0 | i | -4.0 | 5.3 | i | 30.1* | 21.4* | 4.4
O=S(=O)(NCc1ccccc1)c1ccc(S(=O)(=O)N(Cc2ccccn2)Cc2ccco2)cc1 | -9.2 | i | 0.8 | 1.8 | i | 10.2* | 6.5 | 3.8
Cc1c(C(=O)NC2CCCc3ccccc32)oc2ccc(S(=O)(=O)N3CCCC3)cc12 (centres undefined) | -3.7 | i | -2.6 | 17.0 | i | 14.2* | 4.0 | 3.6
O=C(COC(=O)c1cc(-c2ccccc2)nc2ccccc12)Nc1ccc2c(c1)OCO2 | 1.3 | i | -3.1 | -3.9 | i | 15.7* | 5.1 | 5.9
O=S(=O)(CC(CN1CCOCC1)N1CCOCC1)c1ccccc1 (centres undefined) | -2.0 | i | -0.8 | 3.4 | i | 9.6* | 1.5 | 1.6
CCCn1c(/N=C/c2c[nH]c3ccccc23)nc2ccccc21 | -3.1 | i | -1.4 | -3.7 | i | 11.2* | 1.2 | 5.4
CC(C)[C@H](N)c1cn([C@@H](CO)C(=O)N2CCNCC2)nn1 | 9.1 | i | 0.1 | 1.0 | i | -0.8 | / | /
CCOC(=O)c1ccc(NC(=O)c2cc(S(=O)(=O)N3CCOCC3)cn2C)cc1 | 3.1 | i | -0.3 | 12.3 | i | -0.4 | / | /
COc1ccc(OC)c(NC(=O)c2cc3c(Cl)nc4ccccc4c3s2)c1 | -2.4 | i | 0.9 | 4.7 | i | 27.8* | 6.0 | 19.1*
COc1ccc(C(=O)N2CC(c3ccc(Cl)cc3)CC2=O)cc1 (centres undefined) | -3.0 | i | -0.2 | 16.4 | i | 1.5 | / | /
CC1CCC(C(C)C)C(OC(=O)C[n+]2cc(-c3ccc(Cl)cc3)n3c2CCCCC3)C1 (centres undefined) | 0.2 | i | -5.4 | 8.2 | i | 34.2* | 24.6* | 6.7
SMILES | HTR2A ag | ANO1 block | MIN6 prolif | MC4R antag cAMP | TMEM16A act | MC4R barr agon | MC4R barr ag | MOR-DOR barr ag
CC1(C)CC[C@]2(CO)CC[C@]3(C)C(=CCC4[C@@]5(C)CC[C@H](O)[C@@](C)(CO)C5CC[C@]43C)[C@@H]2C1 (some centres undefined) | 5.0 | / | -6.1 | 5.1 | i | 11.1* | 15.0* | 3.2
CC(=O)Nc1cc(-c2cccc(C(=O)N(C)C)c2)cn2c(-c3cccc(C(=O)N(C)C)c3)cnc12 | -1.8 | / | / | 16.6 | / | 1.3 | / | /
Cc1ccc(CN2CCC(c3cc(-c4ccc(Cl)cc4)n[nH]3)CC2)cc1 | -0.5 | i | -6.0 | 2.4 | i | 10.5* | 19.1* | 10.4
Cc1c(CN2CCC(CO)(CCOc3ccccc3)CC2)[nH]c2c(Cl)cccc12 | 3.5 | i | -6.1 | 4.9 | i | 22.0* | 19.4* | 17.4
CCOC(=O)Cc1ccc(Nc2nc3cc(-c4sccc4C)sc3c(=O)n2C)cc1 | 4.7 | / | / | -6.8 | / | 14.3* | 0.9 | 3.5
CCc1ccc(C(=O)NC(=S)Nc2ccc3c(c2)OCCO3)cc1 | 0.3 | i | 0.0 | 1.1 | i | -1.2 | / | /
CC(=O)Nc1cc(-c2ccc(S(C)(=O)=O)cc2)cn2c(-c3ccc(F)c(Cl)c3)cnc12 | 6.3 | / | / | 11.5 | / | 19.5* | 16.9* | 3.6
CC(=O)c1nn(-c2cccc(Br)c2)cc1C(=O)c1ccc(Cl)cc1 | -0.9 | i | 2.8 | -5.4 | i | 32.2* | 12.5* | 5.7
COc1ccc(OC)c(CNc2nc3ccccc3n2CCN2CCCCC2)c1 | -8.2 | i | -0.3 | -4.1 | i | -1.7 | / | /
Cc1nnc(SCC(=O)Nc2cc(C(F)(F)F)ccc2N2CCOCC2)o1 | -1.4 | i | 1.1 | 1.1 | i | 0.5 | / | /
CC(=O)c1nn(-c2ccc(Cl)cc2)cc1C(=O)c1ccccc1 | -4.2 | i | -3.5 | 0.6 | i | 18.3* | 3.8 | 16.0
O=C(O)C[C@H]1c2cc(F)ccc2S(=O)(=O)N1Cc1ccccc1 | 12.2 | i | -2.6 | 4.5 | i | -1.7 | / | /
COC(=O)C1CC2(C(=O)OC)CC(C(=O)OC)(CC(C(=O)OC)C2=O)C1=O (centres undefined) | 0.8 | / | / | -4.2 | i | -2.3 | / | /
